NPY-Y1 antag – NPY-Y1 (human) receptor antagonism. P25929. HEK293-CNG Y1 cells, membrane potential fluorescence; NPY at EC95, then isoproterenol. inhibition, % at 3.6 µM. actives 1% (n = 200,000). AID 1040;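 active = inhibition above the campaign mean inhibition of all tested compounds plus 3 SD, cut at about 20% in these data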;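 note: 0% = DMSO wells given NPY plus isoproterenol and 100% = isoproterenol alone without NPY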
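Assay system: HEK293 Y1/CNG channel cell line; Doses: single compound dose of 3.6 µM, 0.4% DMSO; Timing: dye 3 h, compound 60 min room temperature, stimulation 45 min; Technique: Membrane-potential fluorescent dye readout; Measure: % inhibition of NPY effect.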
NPY-Y2 antag – NPY-Y2 (human) receptor antagonism | actives 0.99% (n = 140,000) | P49146 | inhibition, % at 2.7 µM | AID 793 | NPY-Y2 expressing cells, antagonist mode; in the data active = inhibition above about 17%;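 note: 0% = vehicle with agonist challenge and 100% = reference antagonist with challenge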
Target sequence (P49146 whole entry, looked up): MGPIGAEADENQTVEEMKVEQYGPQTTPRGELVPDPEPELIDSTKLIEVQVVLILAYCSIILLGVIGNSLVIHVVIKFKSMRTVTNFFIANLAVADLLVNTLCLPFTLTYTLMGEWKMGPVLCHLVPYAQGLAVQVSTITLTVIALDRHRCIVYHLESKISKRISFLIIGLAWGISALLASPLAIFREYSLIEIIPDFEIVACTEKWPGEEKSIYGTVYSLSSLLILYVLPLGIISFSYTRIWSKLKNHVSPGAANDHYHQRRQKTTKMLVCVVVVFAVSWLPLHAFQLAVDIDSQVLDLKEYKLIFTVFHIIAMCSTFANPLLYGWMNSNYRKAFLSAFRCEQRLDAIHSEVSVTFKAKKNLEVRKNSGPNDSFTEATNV
NPY-Y2 PAM-ag – human NPY-Y2 potentiation or agonism, primary screen; P49146; cells expressing NPY-Y2, potentiator/agonist read-out; activation, % at 3.6 µM; actives 0.45% (n = 220,000); AID 1359; in the data active = activation above about 27%;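 note: cells stimulated with NPY near EC25 plus isoproterenol at EC100; 0% = vehicle plus submaximal agonist and 100% = vehicle plus saturating agonist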
NPY-Y1 PAM-ag – human NPY-Y1 potentiation or agonism, primary screen | P25929 | NPY-Y1 expressing cells, potentiator/agonist activation | activation, % at 3.6 µM | actives 0.37% (n = 220,000) | AID 1304; in the data active = activation above about 33%, passing the limit was not always enough;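 note: cells stimulated with NPY at EC10 then isoproterenol at EC100; 0% = low agonist plus stimulus and 100% = saturating agonist plus stimulus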
NPY-Y2 pot conf – human NPY-Y2 potentiation or agonism, confirmation | shares compounds with NPY-Y2 PAM-ag | cell-based NPY-Y2 potentiator/agonist assay | activation, % at 3.6 µM | actives 20% (n = 450); in the data active = activation above about 33%
NPY-Y1 counter – potentiates or activates NPY-Y1, counter-screen for NPY-Y2 hits; shares compounds with NPY-Y2 PAM-ag; Y1 HEK293-CNG cells, membrane potential fluorescence; activation, % at 3.6 µM; actives 20% (n = 450); in the data active = activation above about 45%;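 note: cells stimulated with submaximal NPY then isoproterenol with phosphodiesterase inhibitor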
NPY-Y1 agonist 2 – activates human NPY-Y1, counter-screen for NPY-Y2 potentiators. shares compounds with NPY-Y2 PAM-ag. HEK293 Y1-CNGC, membrane potential fluorescence, agonism. activation, % at 3.6 µM. actives 37% (n = 450);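 active = activation above the mean of DMSO-only control wells plus 3 SD, cut at about 18% in these data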;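 note: cells stimulated with 1 µM isoproterenol plus the PDE inhibitor Ro 20-1724; 0% = isoproterenol with DMSO and no NPY and 100% = 40 nM NPY; Y1 agonists lower the membrane potential dye signal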
CNGC inhibitor – cyclic nucleotide gated channel inhibition as counter-screen; shares compounds with NPY-Y2 PAM-ag; inhibition, % at 3.6 µM; HEK293-CNG parental, isoproterenol cAMP, membrane potential fluorescence; actives 32% (n = 450);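 active = inhibition above the control-well mean plus 3 SD of those wells, cut at about 22% in these data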;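 note: 0% = DMSO with isoproterenol and 100% = DMSO without isoproterenol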
Y2 agonist ctr – NPY-Y2 agonism, counter-screen for Y2 potentiators; activation, % at 3.6 µM; HEK293 Y2/CNGC cells, membrane potential fluorescence, agonist mode; shares compounds with NPY-Y2 PAM-ag; actives 56% (n = 450);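 active = activation above the mean of solvent-only control wells plus 3 SD, cut at about 10% in these data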;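 note: cells stimulated by isoproterenol with no NPY added so direct agonism is tested; 0% = DMSO with isoproterenol alone and 100% = NPY at EC100 plus isoproterenol; agonism lowers probe fluorescence through less cAMP and CNG channel opening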
Active calls of the source: *; nt = no result given. Hits are enriched below; roughly 1.9% of the tested compounds scored in any of these assays.

SMILES	NPY-Y1 antag	NPY-Y2 antag	NPY-Y2 PAM-ag	NPY-Y1 PAM-ag	NPY-Y2 pot conf	NPY-Y1 counter	NPY-Y1 agonist 2	CNGC inhibitor	Y2 agonist ctr
O=Cc1cc2ccccc2nc1SCCCF	1	nt	-7	-21	nt	nt	nt	nt	nt
COc1ccc(S(N)(=O)=O)cc1C(=O)NCCCN1CCN(c2ccccc2OC)CC1	-2	2	76*	13	-7	3	-17	-6	-1
C=CCNC(=O)/C(C#N)=C/c1ccc(OS(=O)(=O)c2ccc(C)cc2)c(OC)c1	-3	2	1	6	nt	nt	nt	nt	nt
COc1ccc(NC(=S)NC(NC(=O)c2cccc(Cl)c2)C(Cl)(Cl)Cl)c([N+](=O)[O-])c1 (centres undefined)	-9	-8	37*	39	22	33	20*	20	33*
O=C(CSc1nnc(NC(=O)c2ccco2)s1)Nc1ccc2c(c1)OCCO2	4	nt	-1	0	nt	nt	nt	nt	nt
COC(=O)c1sc(-c2cccs2)cc1NC(=O)/C=C/C(=O)O	nt	nt	-14	-6	nt	nt	nt	nt	nt
CCN(CC)S(=O)(=O)c1ccc(NC(=O)CSc2nnc(-c3cccc(OC)c3)n2C)cc1	-1	3	-7	26	nt	nt	nt	nt	nt
NC(=O)c1ccc2nc(NC(=O)c3ccc(N)cc3)sc2c1	-5	nt	31*	23	11	14	18*	16	18*
COC(=O)c1ccccc1NC(=O)/C=C/c1ccco1	-7	-3	33*	26	41*	50*	56*	35*	48*
COc1ccccc1OCCCOc1ccc(C)cc1Br	-2	4	4	-14	nt	nt	nt	nt	nt
Cc1nc2ccc(NC(=O)c3cc([N+](=O)[O-])cc([N+](=O)[O-])c3Cl)cc2s1	-1	0	17	11	nt	nt	nt	nt	nt
Cc1cc(/C=N/NC(=O)Cn2c3ccccc3c(=O)c3ccccc32)c(C)n1-c1ccc(Cl)cc1	-3	3	31*	30	29	32	0	-12	20*
COc1cccc(NC(=O)CN(C)C(=O)COc2ccc3ccccc3c2)c1	16	10	-7	-19	nt	nt	nt	nt	nt
COC(=O)c1cc(Cl)c(NC(=O)C(C)C)cc1OC	5	nt	-5	-14	nt	nt	nt	nt	nt
CNc1nc(N)c(C(=O)C23CC4CC(CC(C4)C2)C3)s1	-6	nt	31*	27	11	17	14	12	2
O=[N+]([O-])c1cc(C(F)(F)F)ccc1NCCNC(=S)Nc1ccc(Cl)cc1	-10	-5	36*	28	36*	37	39*	23*	46*
COc1cc(C(=S)N2CCN(c3ccccc3Cl)CC2)cc(O)c1O	2	nt	31*	16	0	8	-1	7	23*
Cc1ccc(S(=O)(=O)N2CCN(CC(=O)N/N=C\c3ccc(Cl)c([N+](=O)[O-])c3)CC2)cc1	-4	-3	27*	22	14	20	14	25*	12*
Cn1c(N)c(C(=O)N/N=C/c2ccccc2)sc1=S	nt	nt	40*	43	25	33	23*	33*	17*
COc1ccc(NS(=O)(=O)c2ccc(OC)c(N(C)S(=O)(=O)c3ccc(Cl)cc3)c2)cc1	4	3	35*	-10	-2	-31	-22	-9	-3
Cc1cccc(CSC2=NCCN2C(=O)c2ccc(S(=O)(=O)N(C)C)cc2)c1	5	nt	-5	16	nt	nt	nt	nt	nt
Cc1ccc(-c2cnn(-c3cccc(C(F)(F)F)c3)c2N)cc1	-2	9	35*	29	52*	58*	44*	32*	60*
CC(C)N=C1NN=C(c2cccs2)CS1	7	nt	-9	0	nt	nt	nt	nt	nt
Cn1c(=NC(=O)COc2ccccc2)sc2cccc(F)c21	nt	nt	0	-19	nt	nt	nt	nt	nt

Assay outcomes (PubChem BioAssay)
